Assay results taken from ChEMBL document CHEMBL2157989, “Synthesis and biological evaluation of antibody conjugates of phosphate prodrugs of cytotoxic DNA alkylators for the targeted treatment of cancer” (J Med Chem, 2012).
pIC50: −log10 of the molar value. Calls of active or inactive are those of the source. The rule behind the calls is not given here.

Columns and labels:
[1] = Cytotoxicity against human NAMALWA cells assessed as cell survival after 72 hrs by clonogenic assay; type: functional, cell-based; details: NAMALVA
How it was run: (§1)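 Cells were kept in RPMI 1640 with 10% heat-inactivated FBS at 37 °C and 6% CO₂. They were plated at 1000–5000 cells/well and exposed to 0–3 nM test agent for 72 h. Medium was then replaced and colonies grew for 7–10 days in total after plating. Colonies were fixed and stained with 0.2% crystal violet in 10% formalin/PBS, then counted. Surviving fraction = colonies in treated wells / colonies in control wells; IC₅₀ was taken from this.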

[2] = test system: HL-60; experiment: Cytotoxicity against human HL60 cells assessed as cell survival after 72 hrs by clonogenic assay; type: functional, cell-based; details: HL-60, 72 h; how it was run: as §1
[3] = Solubility in dichloromethane at 1.5 mg sonicated for 45 mins followed by centrifugation for 45 mins by UV/Vis spectroscopy; type: physicochemical; details: 0.75 h
[4] = Solubility in methanol at 1.5 mg sonicated for 45 mins followed by centrifugation for 45 mins by UV/Vis spectroscopy; type: physicochemical; details: 0.75 h
How it was run: (§2)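 Solid compound (~1.5 mg) in the stated solvent was sonicated 45 min, then centrifuged at 1400g for 45 min. The supernatant concentration was read by UV/vis at 340 nm, using ε = 41500 M⁻¹ cm⁻¹ for the free phenols and 34500 M⁻¹ cm⁻¹ for the phosphate prodrugs (pH 7.0 values).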

[5] = Solubility in DMSO at 1.5 mg sonicated for 45 mins followed by centrifugation for 45 mins by UV/Vis spectroscopy; type: physicochemical; details: 0.75 h; how it was run: as §2
[6] = Solubility in DMF at 1.5 mg sonicated for 45 mins followed by centrifugation for 45 mins by UV/Vis spectroscopy; type: physicochemical; details: 0.75 h; how it was run: as §2
[7] = test system: Ramos; experiment: Cytotoxicity against human Ramos cells assessed as cell survival after 72 hrs by clonogenic assay; type: functional, cell-based; how it was run: as §1
[8] = Solubility in ethanol at 1.5 mg sonicated for 45 mins followed by centrifugation for 45 mins by UV/Vis spectroscopy; type: physicochemical; details: 0.75 h; how it was run: as §2
[9] = Solubility in DMA at 1.5 mg sonicated for 45 mins followed by centrifugation for 45 mins by UV/Vis spectroscopy; type: physicochemical; details: 0.75 h; how it was run: as §2
[10] = Solubility in ethyl acetate at 1.5 mg sonicated for 45 mins followed by centrifugation for 45 mins by UV/Vis spectroscopy; type: physicochemical; details: 0.75 h; how it was run: as §2
[11] = Solubility in chloroform at 1.5 mg sonicated for 45 mins followed by centrifugation for 45 mins by UV/Vis spectroscopy; type: physicochemical; details: 0.75 h; how it was run: as §2
[12] = Solubility in hexane at 1.5 mg sonicated for 45 mins followed by centrifugation for 45 mins by UV/Vis spectroscopy; type: physicochemical; details: 0.75 h; how it was run: as §2
[13] = Solubility in toluene at 1.5 mg sonicated for 45 mins followed by centrifugation for 45 mins by UV/Vis spectroscopy; type: physicochemical; details: 0.75 h; how it was run: as §2
[14] = Solubility in water at 1.5 mg sonicated for 45 mins followed by centrifugation for 45 mins by UV/Vis spectroscopy; type: physicochemical; details: 0.75 h; how it was run: as §2
[15] = Prodrug activation assessed as enzyme-mediated compound dephosphorylation in presence of bovine semen prostatic acid phosphatase P3147 at pH 7.4 by HPLC; details: cattle, isolated protein
[16] = Prodrug activation assessed as enzyme-mediated compound dephosphorylation in presence of bovine alkaline phosphatase P8361 at pH 7.4 by HPLC; details: cattle, isolated protein
[17] = Solubility in water containing 5% acetone at 1.5 mg sonicated for 45 mins followed by centrifugation for 45 mins by UV/Vis spectroscopy; type: physicochemical; details: 0.75 h
[18] = Prodrug activation assessed as enzyme-mediated compound dephosphorylation in presence of rabbit intestine alkaline phosphatase P2256 at pH 7.4 by HPLC; details: isolated protein
[19] = Solubility in water containing 5% DMF at 1.5 mg sonicated for 45 mins followed by centrifugation for 45 mins by UV/Vis spectroscopy; type: physicochemical; details: 0.75 h
[20] = Prodrug activation assessed as enzyme-mediated compound dephosphorylation in presence of canine intestine alkaline phosphatase P8639 at pH 7.4 by HPLC; details: dog, isolated protein
[21] = Prodrug activation assessed as enzyme-mediated compound dephosphorylation in presence of human placenta alkaline phosphatase from P3895 at pH 7.4 by HPLC; details: isolated protein
[22] = Stability of the compound in 5 % DMA assessed as cyclopropyl ring formation incubated for 1 yr at room temperature at pH 7 by HPLC analysis; type: physicochemical; details: buffer, pH 7, 8766 h
How it was run: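 Phosphate prodrug is stored for one year at room temperature in phosphate buffer containing 5% DMA at pH ~7. Conversion to the ring-closed cyclopropyl form is monitored by HPLC.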

[23] = test system: Ramos; experiment: Antitumor activity against human Ramos cells xenografted in CB17 SCID mouse assessed as reduction in tumor growth rate at 75 ug/kg, iv dosed as qdx5 regime starting 7 days post xenograft; type: functional, organism-based
How it was run: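 Female CB 17 SCID mice, five weeks old, were given Ramos cells subcutaneously under the right shoulder (5 × 10⁶ cells/mouse in 0.1 mL serum-free medium). Tumors grew 7 days to about 100 mm³. Mice were randomized, six per group. Dosing was 75 μg/kg (drug basis) qd ×5, given intravenously, with phosphate-buffered saline as vehicle control. Tumors were measured in three dimensions twice weekly, with volume = ½(l×w×h); body weight was also taken twice weekly.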

[24] = Prodrug activation assessed as enzyme-mediated compound dephosphorylation in presence of human semen prostatic acid phosphatase P1649 at pH 7.4 by HPLC; details: isolated protein
[25] = Prodrug activation assessed as enzyme-mediated compound dephosphorylation in presence of calf intestine alkaline phosphatase P7923 at pH 7.4 by HPLC; details: cattle, isolated protein
[26] = Prodrug activation assessed as enzyme-mediated compound dephosphorylation in presence of porcine kidney alkaline phosphatase P4439 at pH 7.4 by HPLC; details: pig, isolated protein
[27] = Solubility in water containing 5% THF at 1.5 mg sonicated for 45 mins followed by centrifugation for 45 mins by UV/Vis spectroscopy; type: physicochemical; details: 0.75 h
[28] = Prodrug activation assessed as enzyme-mediated compound dephosphorylation in presence of porcine intestine mucosa alkaline phosphatase P4002 at pH 7.4 by HPLC; details: pig, isolated protein
[29] = Prodrug activation assessed as enzyme-mediated compound dephosphorylation in presence of bovine intestinal mucosa alkaline phosphatase P7640 at pH 7.4 by HPLC; details: cattle, isolated protein
[30] = Solubility in water containing 5% DMA at 1.5 mg sonicated for 45 mins followed by centrifugation for 45 mins by UV/Vis spectroscopy; type: physicochemical; details: 0.75 h
[31] = Prodrug activation assessed as enzyme-mediated compound dephosphorylation in presence of calf intestine mucosa alkaline phosphatase P79390 at pH 7.4 by HPLC; details: cattle, isolated protein
[32] = Solubility in water containing 5% dioxane at 1.5 mg sonicated for 45 mins followed by centrifugation for 45 mins by UV/Vis spectroscopy; type: physicochemical; details: 0.75 h
[33] = Prodrug activation assessed as enzyme-mediated compound dephosphorylation in presence of bovine liver alkaline phosphatase P7034 at pH 7.4 by HPLC; details: cattle, isolated protein
[34] = Prodrug activation assessed as enzyme-mediated compound dephosphorylation in presence of bovine kidney alkaline phosphatase P4653 at pH 7.4 by HPLC; details: cattle, isolated protein
[35] = Solubility in water containing 5% DMSO at 1.5 mg sonicated for 45 mins followed by centrifugation for 45 mins by UV/Vis spectroscopy; type: physicochemical; details: 0.75 h
[36] = Prodrug activation assessed as enzyme-mediated compound dephosphorylation in presence of wheat germ acid phosphatase Sigma P3627 at pH 7.4 by HPLC; details: isolated protein

Nc1ccc2[nH]c(C(=O)Nc3ccc4[nH]c(C(=O)N5C[C@@H](CCl)c6c5cc(O)c5ccccc65)cc4c3)cc2c1
pIC50 [1]: 11.30 | pIC50 [2]: 10.52

CC(=O)SCCC(=O)Nc1ccc2[nH]c(C(=O)Nc3ccc4[nH]c(C(=O)N5C[C@@H](CCl)c6c5cc(O)c5ccccc65)cc4c3)cc2c1
solubility [3]: Insoluble | solubility [4]: Insoluble | pIC50 [1]: 10.70 | solubility [5]: soluble | solubility [6]: soluble | pIC50 [7]: 10.33 | solubility [8]: Insoluble | solubility [9]: soluble | solubility [10]: Insoluble | solubility [11]: Insoluble | solubility [12]: Insoluble | solubility [13]: Insoluble | solubility [14]: Insoluble | pIC50 [2]: 10.35

CC(C)(S)CCC(=O)Nc1ccc2[nH]c(C(=O)Nc3ccc4[nH]c(C(=O)N5C[C@@H](CCl)c6c5cc(OP(=O)(O)O)c5ccccc65)cc4c3)cc2c1
Drug metabolism [15]: Active | solubility [3]: Insoluble | Drug metabolism [16]: Active | solubility [4]: Insoluble | solubility [17]: soluble | Drug metabolism [18]: Active | solubility [19]: soluble | Drug metabolism [20]: Active | Drug metabolism [21]: Active | Drug degradation [22]: 3% | solubility [5]: soluble | Activity [23]: inactive | Drug metabolism [24]: Active | solubility [6]: soluble | Drug metabolism [25]: Active | Drug metabolism [26]: Active | solubility [8]: Insoluble | solubility [27]: soluble | Drug metabolism [28]: Active | Drug metabolism [29]: Active | solubility [9]: soluble | solubility [30]: soluble | Drug metabolism [31]: Active | solubility [10]: Insoluble | solubility [32]: soluble | Drug metabolism [33]: Active | Drug metabolism [34]: Active | solubility [35]: soluble | solubility [11]: Insoluble | Drug metabolism [36]: Active | solubility [12]: Insoluble | solubility [13]: Insoluble | solubility [14]: Insoluble

O=C(Nc1ccc2[nH]c(C(=O)N3C[C@@H](CCl)c4c3cc(O)c3ccccc43)cc2c1)c1cc2cc([N+](=O)[O-])ccc2[nH]1
pIC50 [1]: 11.30 | pIC50 [2]: 11.15

CSSCCC(=O)Nc1ccc2[nH]c(C(=O)Nc3ccc4[nH]c(C(=O)N5C[C@H]6CC67C5=CC(=O)c5ccccc57)cc4c3)cc2c1 (stereo partly specified)
pIC50 [1]: 10.92 | pIC50 [7]: 10.82 | pIC50 [2]: 10.92

O=C(CCS)Nc1ccc2[nH]c(C(=O)Nc3ccc4[nH]c(C(=O)N5C[C@@H](CCl)c6c5cc(OP(=O)(O)O)c5ccccc65)cc4c3)cc2c1
Drug metabolism [15]: Active | solubility [3]: Insoluble | Drug metabolism [16]: Active | solubility [4]: Insoluble | solubility [17]: soluble | Drug metabolism [18]: Active | solubility [19]: soluble | Drug metabolism [20]: Active | Drug metabolism [21]: Active | Drug degradation [22]: 3% | solubility [5]: soluble | Activity [23]: inactive | Drug metabolism [24]: Active | solubility [6]: soluble | Drug metabolism [25]: Active | Drug metabolism [26]: Active | solubility [8]: Insoluble | solubility [27]: soluble | Drug metabolism [28]: Active | Drug metabolism [29]: Active | solubility [9]: soluble | solubility [30]: soluble | Drug metabolism [31]: Active | solubility [10]: Insoluble | solubility [32]: soluble | Drug metabolism [33]: Active | Drug metabolism [34]: Active | solubility [35]: soluble | solubility [11]: Insoluble | Drug metabolism [36]: Active | solubility [12]: Insoluble | solubility [13]: Insoluble | solubility [14]: Insoluble

O=C(CCSSc1ccccn1)Nc1ccc2[nH]c(C(=O)Nc3ccc4[nH]c(C(=O)N5C[C@@H](CCl)c6c5cc(O)c5ccccc65)cc4c3)cc2c1
solubility [3]: Insoluble | solubility [4]: Insoluble | pIC50 [1]: 10.05 | solubility [5]: soluble | solubility [6]: soluble | pIC50 [7]: 10.30 | solubility [8]: Insoluble | solubility [9]: soluble | solubility [10]: Insoluble | solubility [11]: Insoluble | solubility [12]: Insoluble | solubility [13]: Insoluble | solubility [14]: Insoluble | pIC50 [2]: 10.30
